Here are results for twelve molecules from ChEMBL document CHEMBL1144993, “Imidazoline binding sites (IBS) profile modulation: key role of the bridge in determining I1-IBS or I2-IBS selectivity within a series of 2-phenoxymethylimidazoline analogues” (J Med Chem, 2003).

Each structure is given as a SMILES string.

The nature of assay [1]: Displacement of [125I]p-iodoclonidine from imidazoline receptor I-1 in rat pheochromocytoma cells.
In assay [2] the target is Imidazoline I2 binding site (Oryctolagus cuniculus). Kind of assay: Displacement of [3H]idazoxan from imidazoline receptor I-2 of rabbit kidney membranes. For orientation: In a radioligand displacement assay an active substance lowers the binding of a labelled ligand.
For assay [3], the target named is T1, Adrenergic receptor alpha-2 (Rattus norvegicus, UniProt P22086+P19328+P22909).
T1 sequence (P22086 whole entry): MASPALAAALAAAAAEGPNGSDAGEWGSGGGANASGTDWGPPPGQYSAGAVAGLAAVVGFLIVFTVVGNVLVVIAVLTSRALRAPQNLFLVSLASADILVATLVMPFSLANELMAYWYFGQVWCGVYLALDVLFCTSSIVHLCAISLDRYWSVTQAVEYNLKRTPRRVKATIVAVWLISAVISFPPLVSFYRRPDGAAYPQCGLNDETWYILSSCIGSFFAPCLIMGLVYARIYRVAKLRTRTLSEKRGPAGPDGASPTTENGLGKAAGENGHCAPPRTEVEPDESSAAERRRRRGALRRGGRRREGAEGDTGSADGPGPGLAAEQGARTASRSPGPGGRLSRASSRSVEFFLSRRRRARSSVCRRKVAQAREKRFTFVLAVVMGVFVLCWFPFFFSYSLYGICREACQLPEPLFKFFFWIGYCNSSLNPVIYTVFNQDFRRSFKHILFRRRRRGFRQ
T1 sequence (P19328 whole entry): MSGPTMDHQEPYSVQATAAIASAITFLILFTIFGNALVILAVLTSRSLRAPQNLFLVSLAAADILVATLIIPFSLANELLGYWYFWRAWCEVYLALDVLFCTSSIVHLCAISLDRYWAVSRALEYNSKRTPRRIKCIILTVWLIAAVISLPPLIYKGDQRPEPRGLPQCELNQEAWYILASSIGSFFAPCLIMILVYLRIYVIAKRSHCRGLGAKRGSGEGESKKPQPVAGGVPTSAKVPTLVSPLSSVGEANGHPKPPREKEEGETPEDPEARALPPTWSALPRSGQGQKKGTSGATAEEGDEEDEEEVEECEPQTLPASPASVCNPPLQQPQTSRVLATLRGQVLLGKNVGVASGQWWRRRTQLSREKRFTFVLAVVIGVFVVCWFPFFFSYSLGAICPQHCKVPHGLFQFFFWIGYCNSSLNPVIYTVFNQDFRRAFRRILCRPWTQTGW
T1 sequence (P22909 whole entry): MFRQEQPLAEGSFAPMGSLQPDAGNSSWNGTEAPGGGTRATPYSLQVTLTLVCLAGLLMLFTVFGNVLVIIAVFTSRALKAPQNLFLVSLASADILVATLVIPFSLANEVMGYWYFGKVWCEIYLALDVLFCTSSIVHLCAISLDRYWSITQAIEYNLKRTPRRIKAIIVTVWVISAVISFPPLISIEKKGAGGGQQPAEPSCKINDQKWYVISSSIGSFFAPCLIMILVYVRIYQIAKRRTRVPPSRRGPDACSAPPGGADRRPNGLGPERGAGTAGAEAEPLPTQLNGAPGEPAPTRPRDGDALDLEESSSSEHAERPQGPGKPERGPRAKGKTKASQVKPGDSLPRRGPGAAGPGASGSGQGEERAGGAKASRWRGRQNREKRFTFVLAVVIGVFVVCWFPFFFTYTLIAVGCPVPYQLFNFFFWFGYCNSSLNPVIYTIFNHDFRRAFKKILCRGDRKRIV
In words: Displacement of [3H]clonidine from rat cortex membrane Alpha-2 adrenergic receptors. Put shortly: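 Rat cerebral cortex membranes (200 μg protein) incubated with 5 nM [3H]-clonidine and 10–12 competitor concentrations in 50 mM Tris-HCl pH 7.4, 45 min at 25 °C. Nonspecific binding with 10 μM phentolamine. GF/B filtration, scintillation counting, triplicate points.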

Assay [4] can be described thus: Relative binding to imidazoline I1 and alpha-2 adrenergic receptors ([…]).
Assay [5] in a line: Relative binding to imidazoline I2 and imidazoline I1 binding sites ([…]).
The nature of assay [6]: Relative binding to imidazoline I2 and alpha-2 adrenergic receptors ([…]).
The nature of assay [7]: Relative binding to imidazoline I1 and imidazoline I2 binding sites ([…]).
In assay [8] the test system is Oryctolagus cuniculus. Kind of assay: Mean arterial pressure following 15 minute pretreatment with intracisternal compound administration and 10 ug/kg iv clonidine. It is filed as functional, Artery. In a few lines:
(§1)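 Male normotensive Zika rabbits (2.5–3.5 kg), pentobarbitone 40 mg/kg iv anesthesia, 38 °C, tracheotomized, pancuronium 1 mg/kg iv, ventilated. Test drug given intracisternally as 0.2 mL after equal CSF removal, total 300 μg/kg; vehicle group 100 μL saline ic. Clonidine 10 μg/kg iv 15 min later. MAP = diastolic + 1/3 pulse pressure; HR from pressure signal. Mean ± SEM, n = 4–5; repeated-measures ANOVA.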

Assay [9] concerns Oryctolagus cuniculus. Kind of assay: Heart rate following 15 minute pretreatment with intracisternal compound administration and 10 ug/kg iv clonidine. It is filed as functional. In a few lines:
as §1

Assay [10] deals with Oryctolagus cuniculus. Kind of assay: Heart rate during 15 minute pretreatment with intracisternal compound administration. The format is functional. In a few lines:
as §1

For assay [11], the system named is Oryctolagus cuniculus. In words: Mean arterial pressure during 15 minute pretreatment with intracisternal compound administration. The format is functional, Artery. In a few lines:
as §1

Turning to `c1ccc([C@@H]2C[C@H]2C2=NCCN2)cc1`, the “Log Ki” value in [1] is -6.46.

As for `c1ccc([C@H]2C[C@@H]2C2=NCCN2)cc1`, in [1], the “Log Ki” value is listed as -7.93.

For the molecule `CC(CC1=NCCN1)c1ccccc1` (stereo not given), the entries for the “Log Ki” value in assay [2] and in assay [3] were -6.91 and -5.93, respectively.

As for `c1ccc(CCC2=NCCN2)cc1` [PHENYZOLINE], the Ratio amounted to 0.54 in assay [4], 1480 in assay [5], 794 in assay [6] and 0.0007 in assay [7]. Besides, the “Log Ki” value in assay [2] is recorded as -8.6; in assay [3], -5.7.

`c1ccc(C2CC2C2=NCCN2)cc1` (stereo not given): the “Log Ki” value in [1] is listed as -7.76.

As to `C[C@@H](CC1=NCCN1)c1ccccc1`, the “Log Ki” value was -7 in assay [2] and -5.8 in [3].

Take `C(=C\c1ccccc1)/C1=NCCN1`: the Ratio was found to be 741 in assay [4], 10 in assay [5], 7410 in assay [6] and 0.1 in assay [7].

In the case of `C[C@H](CC1=NCCN1)c1ccccc1`, the “Log Ki” value in assay [2] is recorded as -5.6; in assay [3] it was -5.9.

On to `CC(Oc1ccccc1)C1=NCCN1` (stereo not given), for which the Ratio in assay [4] was determined as 0.32; in [5] it was 0.11; in assay [6], 0.04; in assay [7], 8.71.

For `C[C@@H](Cc1ccccc1)C1=NCCN1`, the “Log Ki” value in assay [3] is recorded as -5.3.

As for `C[C@H](Cc1ccccc1)C1=NCCN1`, the “Log Ki” value in [3] is listed as -5.4.

On to `CC(Cc1ccccc1)C1=NCCN1` (stereo not given), for which the MAP is 91 mmHg in [8] and 99 mmHg in assay [11]. For the same molecule, the Heart rate in assay [9] was 355 beats min-1; in [10], 363 beats min-1. Besides, the “Log Ki” value in assay [3] was -5.45.
